# IDH1 R132H inh: IDH1 R132H (human) inhibition; actives 0.18% (n = 70,000); IDH1 R132H reductase, diaphorase/resazurin fluorescence, 60 min; O75874; inhibition, % at 10 µM; in the data active = inhibition above about 34%; inconclusive = no clear call, values can overlap the other calls; inactive = below about 11%;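 also: 0% = DMSO and 100% = no enzyme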
# Target sequence (O75874 whole entry R132H): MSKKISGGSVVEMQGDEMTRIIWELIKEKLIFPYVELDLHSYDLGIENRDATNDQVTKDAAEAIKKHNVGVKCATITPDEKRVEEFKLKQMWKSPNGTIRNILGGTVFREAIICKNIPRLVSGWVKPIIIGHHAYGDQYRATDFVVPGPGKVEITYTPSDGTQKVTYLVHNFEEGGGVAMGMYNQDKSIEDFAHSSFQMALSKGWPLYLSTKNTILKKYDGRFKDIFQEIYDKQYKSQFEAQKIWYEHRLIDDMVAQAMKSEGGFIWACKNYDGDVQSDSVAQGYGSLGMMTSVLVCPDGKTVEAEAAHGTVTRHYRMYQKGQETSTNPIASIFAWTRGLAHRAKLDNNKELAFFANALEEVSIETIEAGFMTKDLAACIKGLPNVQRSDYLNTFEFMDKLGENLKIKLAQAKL
# T cruzi growth-1: T. cruzi proliferation inhibition; T. cruzi beta-gal in NIH3T3, GalScreen luminescence, 90 h; inhibition, % at 8.34 µM; actives 5.9% (n = 77,000); AID 624255;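 active = mean inhibition above about 93%, with at least 55% of replicates each passing it, limit read from the data, passing the limit was not always enough; inconclusive = only one of those two conditions holds; inactive = neither condition holds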
# KDM4C inh: KDM4C (human) demethylase inhibition | GST-KDM4C 2-372, H3K9me3 peptide, LANCE TR-FRET | actives 0.15% (n = 96,000) | inhibition, % at 12.5 µM | AID 720574;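 active = mean replicate inhibition above about 25%, with at least 55% of replicates also reaching it, limit read from the data, passing the limit was not always enough; inconclusive = only one of those two conditions met; inactive = neither condition met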
#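 Material: GST-tagged GASC-1 (JMJD2C) catalytic fragment, aa 2-372. Input: enzyme final amount 10 nM. Medium: HEPES buffer, pH 7.5, plus ascorbate. Reagent: H3K9me3 peptide substrate, Fe(II), 2-oxoglutarate. Doses: single dose. Times: reaction 30 min RT, detection step 1 h RT. Measured by: LANCE TR-FRET. Evaluation: Fall in 671/618 emission ratio as inhibition.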
# T cruzi growth-2: blocks T. cruzi growth in NIH3T3 host cells | shares compounds with T cruzi growth-1 | AID 651739 | inhibition, % at 8.35 µM | T. cruzi beta-gal in NIH3T3, GalScreen luminescence, 90 h | actives 72% (n = 5,600);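 active = mean replicate inhibition above about 95% and at least 55% of replicates individually reaching it, limit read from the data; inconclusive = only one of the two criteria is met; inactive = neither criterion is met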
# T cruzi growth-3: inhibitors of T. cruzi proliferation. shares compounds with T cruzi growth-1. T. cruzi beta-gal in NIH3T3, GalScreen luminescence, 90 h. inhibition, % at 2.09 µM. actives 21% (n = 5,600). AID 651740;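 active = mean inhibition above about 95%, with at least 55% of replicates also reaching it, limit read from the data; inconclusive = meets just one of the two conditions; inactive = meets neither condition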;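 also: plate controls were neutral control median for no effect and positive control median for full effect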
# 3T3 cytotox: kills mouse NIH/3T3 fibroblasts. shares compounds with T cruzi growth-1. NIH/3T3 viability, CellTiter-Glo ATP luminescence, 90 h. cytotoxicity (signal decrease), % at 8.35 µM. actives 14% (n = 5,600). AID 651742;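 active = mean signal decrease across replicates above about 35% based on untreated-well scatter, with enough replicates individually passing, limit read from the data; inconclusive = no rule stated though some were filed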;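 also: 0% = median of neutral control wells and 100% = median of positive control wells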
# 3T3 cytotox 2: NIH/3T3 (mouse) viability loss. shares compounds with T cruzi growth-1. inhibition, % at 24.9 µM. NIH/3T3 viability, CellTiter-Glo ATP luminescence, 90 h. AID 651744. actives 56% (n = 5,600);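 active = mean loss of cell viability signal at or above a set limit, and enough replicates individually reaching it; inconclusive = meets only the mean limit or only the replicate share; inactive = meets neither condition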;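 also: 0% = median of neutral control wells and 100% = median of positive control wells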
# * hit, by the source's call; ? = inconclusive; · = no result given. This excerpt belongs to a sample that is enriched for hits.
SMILES,IDH1 R132H inh,T cruzi growth-1,KDM4C inh,T cruzi growth-2,T cruzi growth-3,3T3 cytotox,3T3 cytotox 2
Cn1cnc(CCNC(=O)C[C@H]2CC[C@H]3[C@@H](COC[C@H](O)CN3C(=O)Nc3ccccc3)O2)c1,·,2,1,·,·,·,·
CCN(CC)C(=O)Oc1c(Br)cc(Br)c2ccc(C)nc12,-1,·,·,·,·,·,·
N#Cc1cccc(-c2ccc([C@H]3[C@@H](CO)N4CCCCN(C(=O)Nc5ccccc5)C[C@@H]34)cc2)c1,·,111*,-2,108*,71,21,16
COc1ccc(S(=O)(=O)Nc2ccc3c(c2)C(=O)N([C@H](C)CO)C[C@H](C)[C@H](CN(C)C(=O)Nc2ccccc2)OCCCC[C@H](C)O3)cc1,-2,99*,0,108*,37,-18,-19
CC(C)(O)C#Cc1ccc([C@H]2[C@H](CO)N3CCCCN(C(=O)c4ccc(F)cc4)C[C@@H]23)cc1,·,122*,-1,?,-11,13,20
CN1C2=C(C(=O)CC(C)(C)C2)C(c2ccccc2OCC(=O)Nc2ccc(F)cc2)C2=C1CC(C)(C)CC2=O,1,·,·,·,·,·,·
COCCNC(=O)C[C@H]1CC[C@H]2[C@H](COc3ccc(NC(C)=O)cc3C(=O)N2C)O1,·,-6,1,·,·,·,·
C[C@@H]1CN([C@H](C)CO)C(=O)c2cc(NC(=O)CCC(F)(F)F)ccc2O[C@@H](C)CCCCO[C@H]1CN(C)C(=O)Nc1ccc(F)cc1,1,-46,1,·,·,·,·
Cc1ccc(S(=O)(=O)Nc2ccc3c(c2)C(=O)N([C@@H](C)CO)C[C@@H](C)[C@@H](CN(C)S(=O)(=O)c2ccc(Cl)cc2)OCCCC[C@@H](C)O3)cc1,·,47,1,·,·,·,·
Cc1ccccc1S(=O)(=O)N1CCCCN2[C@H](CO)[C@@H](c3ccc(-c4cncnc4)cc3)[C@H]2C1,·,73,-1,·,·,·,·
COc1ccc(-c2ccc3c(c2)O[C@@H](CN(C)C(=O)c2ccccc2F)[C@H](C)CN([C@@H](C)CO)S3(=O)=O)cc1,2,110*,-5,90,44,47*,79*
O=C(O)CCC(=O)Nc1ccc(Br)c2cccnc12,1,·,·,·,·,·,·
Cc1ccc(S(=O)(=O)Nc2ccccc2CNc2cnc3ccccc3c2)cc1,0,·,·,·,·,·,·
COc1ccc(NC(=O)Nc2ccc3c(c2)C(=O)N([C@H](C)CO)C[C@@H](C)[C@@H](CN(C)Cc2ccc4c(c2)OCO4)OCCCC[C@H](C)O3)cc1,-1,92,·,·,·,·,·
C[C@H](CO)N1C[C@H](C)[C@H](CN(C)S(=O)(=O)c2ccc(Cl)cc2)OCCCC[C@H](C)Oc2ccc(NS(=O)(=O)c3cccs3)cc2C1=O,·,111*,0,97*,45,-24,-46
NC(=O)c1c(NC(=O)CSc2ncn[nH]2)sc2c1CCC2,1,·,·,·,·,·,·
O=C(Nc1ccc(F)cc1)Nc1ccc2c(c1)[C@H]1C[C@@H](CC(=O)N3CCCCC3)O[C@@H](CO)[C@H]1O2,0,111*,-2,18,-5,-7,-1
OC1[C@H](O)CO[C@@H](OC[C@H]2O[C@@H](OC/C=C/c3ccccc3)[C@H](O)[C@@H](O)[C@@H]2O)[C@H]1O (stereo not given in full),0,·,·,·,·,·,·
OC[C@H]1[C@@H](c2ccc(-c3ccc(F)cc3)cc2)[C@H]2CN(Cc3ccncc3)CCCCN21,·,63,2,·,·,·,·
CC1=CC(=O)C2C(C)(C)CC(O)CC2(C)C1(O)CO (stereo not given),0,·,·,·,·,·,·
Cc1ccc(-c2ccc3c(c2)O[C@H](CN(C)Cc2cccnc2)[C@H](C)CN([C@@H](C)CO)S3(=O)=O)cc1,4,108*,-1,97*,80,46*,95*
COc1cccc(NC(=O)N(C)C[C@H]2Oc3ncc(C#Cc4ccc(F)cc4)cc3C(=O)N([C@H](C)CO)C[C@@H]2C)c1,-1,80,-2,·,·,·,·
COCC(=O)N1CC[C@H]2[C@@H]1c1cc(-c3ccc(F)cc3)ccc1N(C)[C@H]2CO,·,90,5,·,·,·,·
C[C@@H]1CN([C@@H](C)CO)C(=O)c2cc(NS(=O)(=O)c3ccc(Cl)cc3)ccc2O[C@H]1CN(C)CC1CC1,0,?,6,1,20,8,31*
C[C@H]1CN([C@@H](C)CO)C(=O)c2cccc(NC(=O)CCCCCC(=O)Nc3ccccc3N)c2O[C@H]1CN(C)S(=O)(=O)c1ccccc1,0,·,0,·,·,·,·
SMILES,IDH1 R132H inh,T cruzi growth-1,KDM4C inh,T cruzi growth-2,T cruzi growth-3,3T3 cytotox,3T3 cytotox 2
CSc1nc2sc3c(c2c2nnc(SCC(=O)Nc4ccccc4)n12)CCC3,2,·,·,·,·,·,·
COC(=O)CCCCCCC(=O)N/N=C/[C@H](O)[C@H](O)[C@@H](O)[C@@H](O)CO,1,·,·,·,·,·,·
C[C@H](O)C#Cc1ccc2c(c1)O[C@@H](CN(C)Cc1ccc(-c3ccccc3)cc1)[C@@H](C)CN([C@@H](C)CO)S2(=O)=O,0,86,-2,·,·,·,·
COc1ccc(C)cc1NC(=O)CN(c1ccc(Cl)cc1)S(C)(=O)=O,0,·,·,·,·,·,·
CCS(=O)(=O)N1CCCCN2[C@@H](CO)[C@@H](c3ccc(-c4ccccc4F)cc3)[C@@H]2C1,·,106*,-2,90,16,11,57*
N#C[C@@H]1[C@@H](c2ccc(C#CC3CC3)cc2)[C@H](CO)N1C(=O)c1cccc(F)c1,·,97*,1,105*,110*,20,12
CCc1ccccc1NC(=O)CSc1nnc(C)s1,2,·,·,·,·,·,·
C/C=C/c1ccc([C@@H]2[C@H](CO)N(C(=O)NCCC)[C@H]2CNC(=O)C2CC2)cc1,·,21,2,·,·,·,·
CC(C)(O)C#Cc1ccc([C@H]2[C@@H](CO)N3CCCCN(C(=O)c4cccc(F)c4)C[C@H]23)cc1,·,110*,0,36,-22,-1,5
Cc1ccc(S(=O)(=O)Nc2ccc3c(c2)C(=O)N([C@H](C)CO)C[C@@H](C)[C@H](CN(C)C(=O)Cc2ccccc2)OCCCC[C@@H](C)O3)cc1,-4,97*,0,108*,63,1,-15
O=C(OC[C@H]1O[C@@H](Oc2ccc(O)cc2COC(=O)C2(O)C=CCCC2=O)[C@H](O)[C@@H](O)[C@@H]1O)c1ccccc1 (stereo not given in full),1,·,·,·,·,·,·
O=C(C1CC1)N1CCCCN2[C@@H](CO)[C@H](c3ccc(C#CC4CC4)cc3)[C@@H]2C1,·,103*,·,84,43,24,52*
CC(C)Cc1ccc(C(C)c2nc(-c3cccs3)no2)cc1 (stereo not given),0,·,·,·,·,·,·
Cc1ccc(S(=O)(=O)N(C)C[C@@H]2OCCCC[C@@H](C)Oc3ccc(NC(=O)Cc4ccccc4)cc3C(=O)N([C@@H](C)CO)C[C@H]2C)cc1,0,64,1,·,·,·,·
CCOC(=O)c1c(NC(=S)NC(=O)c2ccc(OC)c([N+](=O)[O-])c2)sc2c1CCC2,0,·,·,·,·,·,·
CC(C)NC(=O)Nc1ccc2c(c1)C(=O)N([C@@H](C)CO)C[C@@H](C)[C@@H](CN(C)C(=O)Nc1ccc(C(F)(F)F)cc1)OCCCC[C@@H](C)O2,2,94,-1,·,·,·,·
N#C[C@@H]1[C@H](c2ccc(-c3cncnc3)cc2)[C@H](CO)N1C(=O)C1CCC1,·,101*,0,28,-66,-13,-18
C[C@@H]1CN([C@@H](C)CO)S(=O)(=O)c2ccc(C#C[C@@H](C)O)cc2O[C@H]1CN(C)Cc1ccc(-c2ccccc2)cc1,·,74,1,·,·,·,·

# Bioassay records: PubChem BioAssay, Broad Institute
